ChEMBL document CHEMBL3085705, “Design, chemical synthesis of 3-(9H-fluoren-9-yl)pyrrolidine-2,5-dione derivatives and biological activity against enoyl-ACP reductase (InhA) and Mycobacterium tuberculosis” (2013)

What was measured:
Assay type in all cases: functional
[1] = test system: Mycobacterium tuberculosis; test: Antimicrobial activity against streptomycin, isoniazid, rifampicin, ethambutol, pyrazinamide and ethionammide-resistant Mycobacterium tuberculosis clinical isolate by two-fold serial dilution method
Summary of the method: (§1)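 Compounds dissolved in DMSO. Single colony grown in Middlebrook 7H9 with 0.05% Tween 80 and 10% OADC at 37 °C, no shaking, to ~10^8 CFU/mL (OD600 0.8–1.0). Diluted to ~10^7 CFU/mL; 1 μL streaked onto 7H11 agar (0.5% glycerol, 10% OADC) with two-fold serial compound dilutions. MIC is the lowest concentration inhibiting growth. Repeated three times.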

[2] = test system: Mycobacterium tuberculosis; test: Antimicrobial activity against streptomycin, isoniazid, rifampicin, ethambutol, pyrazinamide, ethionammide and capreomicinl-resistant Mycobacterium tuberculosis clinical isolate by two-fold serial dilution method; summary of the method: as §1
[3] = test system: Mycobacterium tuberculosis; test: Antimicrobial activity against streptomycin, isoniazid, rifampicin and ethambutol-resistant Mycobacterium tuberculosis clinical isolate by two-fold serial dilution method; summary of the method: as §1

Measured: MIC

O=C(CC(C(=O)O)C1c2ccccc2-c2ccccc21)Nc1cc(Cl)cc(Cl)c1 (stereo not drawn)
4.7 µM: all assays above
